# Test results: ChEMBL document CHEMBL2424574, “Structure-activity relationships and pharmacophore model of a noncompetitive pyrazoline containing class of GluN2C/GluN2D selective antagonists” (J Med Chem, 2013)
# Calls of active or inactive are those of the source. The calls are words filed in the database; no cut-off is given here.
# How the values were obtained:
# [1] = molecular target: Glutamate receptor ionotropic, kainate 2 (Homo sapiens) (UniProt Q13002); test: Inhibition of GluK2 receptor (unknown origin) expressed in Xenopus laevis oocytes assessed as inhibition of glutamate-induced current at 3 uM by two-electrode voltage clamp method; values are per cent of control; conditions: Oocyte
# [2] = molecular target: Glutamate receptor ionotropic, kainate 1 (Homo sapiens) (UniProt P39086); test: Inhibition of GluK1 receptor (unknown origin) expressed in Xenopus laevis oocytes assessed as inhibition of glutamate-induced current at 3 uM by two-electrode voltage clamp method; values are per cent of control; conditions: Oocyte
# Sequence of Glutamate receptor ionotropic, kainate 1 (Homo sapiens) (P39086 whole entry): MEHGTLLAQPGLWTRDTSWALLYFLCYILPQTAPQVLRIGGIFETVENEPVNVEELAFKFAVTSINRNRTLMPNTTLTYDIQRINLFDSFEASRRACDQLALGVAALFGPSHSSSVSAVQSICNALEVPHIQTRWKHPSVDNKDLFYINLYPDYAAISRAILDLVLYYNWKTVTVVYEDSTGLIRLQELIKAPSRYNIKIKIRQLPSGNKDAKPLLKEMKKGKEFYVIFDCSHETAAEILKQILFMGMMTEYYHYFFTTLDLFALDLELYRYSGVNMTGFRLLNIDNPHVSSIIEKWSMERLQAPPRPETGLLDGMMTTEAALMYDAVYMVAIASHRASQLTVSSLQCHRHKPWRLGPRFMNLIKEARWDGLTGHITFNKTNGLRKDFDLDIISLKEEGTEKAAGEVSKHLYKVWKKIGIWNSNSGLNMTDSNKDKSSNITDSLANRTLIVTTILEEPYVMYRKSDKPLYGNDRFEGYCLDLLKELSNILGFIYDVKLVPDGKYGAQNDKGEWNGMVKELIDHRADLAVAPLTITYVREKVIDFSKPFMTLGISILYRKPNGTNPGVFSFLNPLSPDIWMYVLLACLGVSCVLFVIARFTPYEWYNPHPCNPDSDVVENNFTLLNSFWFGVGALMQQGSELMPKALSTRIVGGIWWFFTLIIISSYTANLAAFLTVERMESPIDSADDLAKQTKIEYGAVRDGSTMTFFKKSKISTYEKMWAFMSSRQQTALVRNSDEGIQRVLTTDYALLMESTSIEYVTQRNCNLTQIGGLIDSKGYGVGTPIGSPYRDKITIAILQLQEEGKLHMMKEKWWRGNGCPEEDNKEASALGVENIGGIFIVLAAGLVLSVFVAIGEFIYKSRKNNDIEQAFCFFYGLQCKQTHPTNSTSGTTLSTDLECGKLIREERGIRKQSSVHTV
# [3] = Aqueous solubility in DMSO buffer by nephelometric analysis; type: physicochemical; conditions: oocyte recording buffer; in the assay text read “oocyte recording buffer” for “DMSO buffer”
# Outline: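 Solubility measured by nephelometry in oocyte recording buffer: 90 mM NaCl, 1 KCl, 0.5 BaCl2, 0.005 EDTA, 10 HEPES, pH 7.4.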
# MDCK = test: Apparent permeability across apical to basolateral side in dog MDCK cells expressing MDR1 at 5 uM after 120 mins by LC-MS/MS analysis; type: ADME, cell-based, Canis lupus familiaris; conditions: 2 h
# Outline: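 MDR1-MDCK monolayers grown to confluence on collagen-coated polycarbonate membranes. Assay buffer was HBSS with 10 mM HEPES and 15 mM glucose, pH 7.4, and the receiver side also held 1% BSA. Monolayers were dosed apically (A-to-B) or basolaterally (B-to-A) at 5 μM, 37 °C, 5% CO2. Donor and receiver were sampled at 120 min, in duplicate, by LC-MS/MS (ESI). Papp and percent recovery were calculated from receiver/donor concentrations.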
# Liver microsomes [4] = test: Intrinsic clearance in human liver microsomes measured per mg of protein at 1 uM by LC-MS/MS analysis; type: ADME, Microsome
# Outline: (§1)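 Human liver microsomes 0.5 mg/mL in 100 mM potassium phosphate pH 7.4 with 5 mM MgCl2 and 1 μM test compound. Preincubated 3 min at 37 °C, then started with 1 mM NADPH, with a testosterone control in parallel. Sampled at 0, 10, 20, 30 and 60 min and quenched in cold acetonitrile/water with formic acid and internal standard. Percent remaining by LC-MS/MS (MRM) versus time 0. t1/2 = 0.693/k from the ln-remaining slope; CLint = k/protein concentration.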
# [5] = molecular target: Glutamate receptor 2 (Homo sapiens) (UniProt P42262); test: Inhibition of GluA2 receptor (unknown origin) expressed in Xenopus laevis oocytes assessed as inhibition of glutamate-induced current at 3 uM by two-electrode voltage clamp method; values are per cent of control; conditions: Oocyte
# Sequence of Glutamate receptor 2 (Homo sapiens) (P42262 whole entry): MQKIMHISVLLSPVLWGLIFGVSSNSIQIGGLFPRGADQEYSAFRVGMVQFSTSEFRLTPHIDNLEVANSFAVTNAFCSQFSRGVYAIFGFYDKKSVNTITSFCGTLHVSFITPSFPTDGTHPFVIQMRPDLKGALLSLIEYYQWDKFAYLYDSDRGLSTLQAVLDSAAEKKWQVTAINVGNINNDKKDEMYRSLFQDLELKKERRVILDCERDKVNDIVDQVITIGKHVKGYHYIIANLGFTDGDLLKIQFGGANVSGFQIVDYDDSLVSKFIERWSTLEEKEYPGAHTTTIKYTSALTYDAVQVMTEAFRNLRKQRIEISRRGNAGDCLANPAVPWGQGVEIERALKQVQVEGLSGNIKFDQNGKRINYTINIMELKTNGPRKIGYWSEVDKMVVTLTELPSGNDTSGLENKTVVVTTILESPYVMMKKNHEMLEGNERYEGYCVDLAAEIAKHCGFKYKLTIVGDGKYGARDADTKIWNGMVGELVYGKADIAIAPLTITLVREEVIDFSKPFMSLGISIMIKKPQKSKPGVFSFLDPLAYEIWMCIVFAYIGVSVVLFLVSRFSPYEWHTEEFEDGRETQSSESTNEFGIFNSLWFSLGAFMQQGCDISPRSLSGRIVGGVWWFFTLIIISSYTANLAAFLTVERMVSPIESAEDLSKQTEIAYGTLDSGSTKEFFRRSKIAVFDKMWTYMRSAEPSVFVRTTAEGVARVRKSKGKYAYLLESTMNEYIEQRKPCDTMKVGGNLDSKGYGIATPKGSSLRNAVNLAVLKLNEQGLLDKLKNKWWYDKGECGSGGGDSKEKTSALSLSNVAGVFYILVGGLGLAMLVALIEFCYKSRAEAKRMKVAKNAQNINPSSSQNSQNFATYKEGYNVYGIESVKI
# Histamine H2 receptor = Histamine H2 receptor (Homo sapiens, UniProt P25021); test: Inhibition of histamine H2 receptor (unknown origin)
# Outline: (§2)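 Radioligand panel screening was run through the NIMH Psychoactive Drug Screening Program with compounds at 5 µM.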
# Liver microsomes [6] = test: Half life in human liver microsomes at 1 uM; type: ADME, Microsome
# Outline: as §1
# [7] = molecular target: Gamma-aminobutyric acid receptor subunit rho-1 (Homo sapiens) (UniProt P24046); test: Inhibition of human GABA C receptor subunit rho-1 receptor expressed in Xenopus laevis oocytes assessed as inhibition of GABA-induced current at 3 uM by two-electrode voltage clamp method; values are per cent of control; conditions: Oocyte
# Sequence of Gamma-aminobutyric acid receptor subunit rho-1 (Homo sapiens) (P24046 whole entry): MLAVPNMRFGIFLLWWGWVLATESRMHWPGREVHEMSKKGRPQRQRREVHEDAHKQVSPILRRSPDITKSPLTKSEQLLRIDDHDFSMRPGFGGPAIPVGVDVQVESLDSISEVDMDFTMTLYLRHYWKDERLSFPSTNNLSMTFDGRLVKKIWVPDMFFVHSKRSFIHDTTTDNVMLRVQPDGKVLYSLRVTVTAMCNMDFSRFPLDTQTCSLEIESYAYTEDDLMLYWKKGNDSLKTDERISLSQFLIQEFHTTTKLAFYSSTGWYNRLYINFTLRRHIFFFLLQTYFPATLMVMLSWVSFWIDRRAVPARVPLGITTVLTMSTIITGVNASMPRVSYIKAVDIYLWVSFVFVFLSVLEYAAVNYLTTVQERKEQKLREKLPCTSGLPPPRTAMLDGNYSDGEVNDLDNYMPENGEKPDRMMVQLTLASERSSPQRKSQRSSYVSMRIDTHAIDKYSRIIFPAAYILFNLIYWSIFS
# [8] = molecular target: Neuronal acetylcholine receptor; alpha9/alpha10 (Homo sapiens) (UniProt Q9UGM1+Q9GZZ6); test: Inhibition of nicotinic acetylcholine receptor subunit alpha-9 alpha-10 (unknown origin) expressed in Xenopus laevis oocytes assessed as inhibition of acetylcholine-induced current at 3 uM by two-electrode voltage clamp method; values are per cent of control; conditions: Oocyte
# Oocyte = test: Inhibition of gamma-aminobutyric acid receptor A […] (unknown origin) expressed in Xenopus laevis oocytes assessed as inhibition of GABA-induced current at 3 uM by two-electrode voltage clamp method; values are per cent of control; conditions: Homo sapiens
# [9] = molecular target: 5-hydroxytryptamine receptor 6 (Homo sapiens, UniProt P50406); test: Inhibition of 5HT6 receptor (unknown origin)
# Sequence of 5-hydroxytryptamine receptor 6 (P50406 whole entry): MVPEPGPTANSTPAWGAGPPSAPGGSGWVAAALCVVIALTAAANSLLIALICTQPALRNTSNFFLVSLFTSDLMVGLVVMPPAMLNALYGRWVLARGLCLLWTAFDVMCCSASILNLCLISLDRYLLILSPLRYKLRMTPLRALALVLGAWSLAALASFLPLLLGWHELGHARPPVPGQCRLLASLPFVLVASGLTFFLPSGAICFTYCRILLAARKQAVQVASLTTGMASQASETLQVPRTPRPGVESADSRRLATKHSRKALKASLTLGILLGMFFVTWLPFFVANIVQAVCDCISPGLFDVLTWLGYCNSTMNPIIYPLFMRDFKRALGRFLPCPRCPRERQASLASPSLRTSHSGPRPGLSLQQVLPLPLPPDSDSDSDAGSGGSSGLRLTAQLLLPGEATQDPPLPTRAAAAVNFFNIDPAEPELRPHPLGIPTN
# Outline: as §2
# [10] = molecular target: Glutamate receptor ionotropic, NMDA 2A (Rattus norvegicus, UniProt P35439+Q00959); test: Negative allosteric modulation of recombinant rat GluN2A receptor expressed in Xenopus laevis oocytes by two-electrode voltage clamp method; type: cell-based, Oocyte
# Sequence of Glutamate receptor ionotropic, NMDA 2A (Q00959 whole entry, one chain of several): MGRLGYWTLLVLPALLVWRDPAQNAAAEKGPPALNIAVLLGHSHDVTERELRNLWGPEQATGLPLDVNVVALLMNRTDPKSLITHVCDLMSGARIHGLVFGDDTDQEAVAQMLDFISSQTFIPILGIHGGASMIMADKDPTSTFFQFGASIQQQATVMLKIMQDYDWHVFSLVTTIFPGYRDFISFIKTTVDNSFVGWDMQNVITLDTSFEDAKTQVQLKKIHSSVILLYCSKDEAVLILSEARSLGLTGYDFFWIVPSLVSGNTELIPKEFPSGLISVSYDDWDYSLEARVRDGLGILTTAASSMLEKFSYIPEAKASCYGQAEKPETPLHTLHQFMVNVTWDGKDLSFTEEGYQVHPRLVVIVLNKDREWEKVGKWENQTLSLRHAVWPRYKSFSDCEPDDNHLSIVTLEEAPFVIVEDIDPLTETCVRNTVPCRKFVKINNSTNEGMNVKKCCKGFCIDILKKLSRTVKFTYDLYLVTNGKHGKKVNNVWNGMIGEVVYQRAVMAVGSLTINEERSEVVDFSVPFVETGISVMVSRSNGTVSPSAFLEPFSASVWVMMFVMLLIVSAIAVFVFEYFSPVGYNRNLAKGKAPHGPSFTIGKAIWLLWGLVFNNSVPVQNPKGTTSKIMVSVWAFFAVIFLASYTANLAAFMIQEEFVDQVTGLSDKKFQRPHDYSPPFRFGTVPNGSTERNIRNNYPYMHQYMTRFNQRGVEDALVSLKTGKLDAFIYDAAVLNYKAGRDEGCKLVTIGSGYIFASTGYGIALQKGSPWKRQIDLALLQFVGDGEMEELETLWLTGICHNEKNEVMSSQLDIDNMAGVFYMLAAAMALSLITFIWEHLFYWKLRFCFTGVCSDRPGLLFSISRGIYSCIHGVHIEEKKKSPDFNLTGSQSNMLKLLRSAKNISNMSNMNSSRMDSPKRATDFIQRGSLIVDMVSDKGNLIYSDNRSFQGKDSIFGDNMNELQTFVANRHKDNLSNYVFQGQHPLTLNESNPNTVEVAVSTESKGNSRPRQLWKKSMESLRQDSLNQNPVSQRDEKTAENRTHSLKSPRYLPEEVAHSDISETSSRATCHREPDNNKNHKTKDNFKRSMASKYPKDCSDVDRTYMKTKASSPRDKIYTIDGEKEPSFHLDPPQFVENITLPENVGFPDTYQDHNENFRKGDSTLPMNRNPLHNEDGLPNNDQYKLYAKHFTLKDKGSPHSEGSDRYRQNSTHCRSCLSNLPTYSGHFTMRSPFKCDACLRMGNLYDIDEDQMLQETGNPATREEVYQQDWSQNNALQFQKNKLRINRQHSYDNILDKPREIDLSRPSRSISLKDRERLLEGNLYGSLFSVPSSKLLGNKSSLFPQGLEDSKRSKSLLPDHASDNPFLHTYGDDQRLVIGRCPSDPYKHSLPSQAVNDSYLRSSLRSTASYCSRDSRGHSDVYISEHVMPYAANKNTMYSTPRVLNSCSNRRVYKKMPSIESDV
# Outline: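 Two-electrode voltage clamp of Xenopus oocytes expressing rat GluN1 with GluN2A, 2B, 2C or 2D. Holding potential −40 mV in recording solution (mM: 90 NaCl, 1 KCl, 0.5 BaCl2, 0.005 EDTA, 10 HEPES, pH 7.4, 23 °C). Compounds diluted from 20 mM DMSO stocks to 0.05–0.1% final DMSO. IC50 from a Hill fit to the averaged composite concentration–response curve, 5–24 oocytes from 2–4 frogs.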
# Liver microsomes [11] = test: Metabolic stability in human liver microsomes assessed as compound remaining at 1 uM after 30 mins by LC-MS/MS analysis; type: ADME, Microsome; conditions: 0.5 h
# Outline: as §1
# Plasma = test: Metabolic stability in rat plasma after 2 hrs; type: ADME, cell-free
# Outline: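 Stability followed in human, rat or mouse plasma over a 2-hour time course.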
# [12] = molecular target: Glutamate NMDA receptor; GRIN1/GRIN2A (Homo sapiens) (UniProt Q05586+Q12879); test: Inhibition of GluN1/GluN2A receptor (unknown origin) expressed in Xenopus laevis oocytes assessed as inhibition of glutamate/glycine-induced current at 3 uM by two-electrode voltage clamp method; values are per cent of control; conditions: Oocyte
# Liver microsomes [13] = test: Metabolic stability in human liver microsomes assessed as compound remaining at 1 uM after 20 mins by LC-MS/MS analysis; type: ADME, Microsome
# Outline: as §1
# [14] = molecular target: Glutamate receptor 1 (Homo sapiens) (UniProt P42261); test: Inhibition of GluA1 receptor (unknown origin) expressed in Xenopus laevis oocytes assessed as inhibition of glutamate-induced current at 3 uM by two-electrode voltage clamp method; values are per cent of control; conditions: Oocyte
# Sequence of Glutamate receptor 1 (Homo sapiens) (P42261 whole entry): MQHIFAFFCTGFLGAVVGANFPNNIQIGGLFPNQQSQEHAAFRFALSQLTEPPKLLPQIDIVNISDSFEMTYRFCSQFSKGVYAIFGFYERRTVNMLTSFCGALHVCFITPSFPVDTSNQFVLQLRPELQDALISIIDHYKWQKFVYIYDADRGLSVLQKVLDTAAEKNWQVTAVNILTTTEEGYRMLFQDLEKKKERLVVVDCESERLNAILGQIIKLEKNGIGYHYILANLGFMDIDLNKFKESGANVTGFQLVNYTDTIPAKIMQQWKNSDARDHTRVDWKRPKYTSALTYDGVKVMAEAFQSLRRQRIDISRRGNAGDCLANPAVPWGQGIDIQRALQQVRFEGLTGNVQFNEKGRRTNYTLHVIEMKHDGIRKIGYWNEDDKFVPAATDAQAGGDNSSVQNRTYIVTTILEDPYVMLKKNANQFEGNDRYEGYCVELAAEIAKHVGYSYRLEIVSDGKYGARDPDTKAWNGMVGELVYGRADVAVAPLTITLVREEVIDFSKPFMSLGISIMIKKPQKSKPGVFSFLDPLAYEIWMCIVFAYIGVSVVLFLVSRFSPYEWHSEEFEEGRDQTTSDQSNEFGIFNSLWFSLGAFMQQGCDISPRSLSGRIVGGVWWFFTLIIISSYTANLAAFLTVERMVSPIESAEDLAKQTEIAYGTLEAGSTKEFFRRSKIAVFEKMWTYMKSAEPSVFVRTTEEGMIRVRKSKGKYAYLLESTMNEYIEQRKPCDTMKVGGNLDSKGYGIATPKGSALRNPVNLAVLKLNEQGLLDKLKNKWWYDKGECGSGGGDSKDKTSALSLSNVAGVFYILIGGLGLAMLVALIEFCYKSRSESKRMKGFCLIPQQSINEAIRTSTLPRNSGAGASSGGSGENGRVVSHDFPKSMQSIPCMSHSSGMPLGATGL
# [15] = molecular target: Ionotropic glutamate receptor kainate 2/5 (Homo sapiens) (UniProt Q16478+Q13002); test: Inhibition of GluK2/GluK5 receptor (unknown origin) expressed in Xenopus laevis oocytes assessed as inhibition of AMPA-induced current at 3 uM by two-electrode voltage clamp method; values are per cent of control; conditions: Oocyte
# Homo sapiens [16] = species: Homo sapiens; test: Inhibition of GluN2D receptor Q801Y mutant (unknown origin)
# [17] = molecular target: T1, Ionotropic glutamate receptor NMDA 1/2D (Homo sapiens) (UniProt Q05586+O15399); conditions: Oocyte, 1 uM
# Homo sapiens [18] = species: Homo sapiens; test: Inhibition of GluN2D receptor A752V mutant (unknown origin)
# [19] = molecular target: T1, Ionotropic glutamate receptor NMDA 1/2D (Homo sapiens); conditions: Oocyte, 1 uM; remark: listed apart in the source
# [20] = molecular target: 5-hydroxytryptamine receptor 1E (Homo sapiens, UniProt P28566); test: Inhibition of 5HT1E receptor (unknown origin)
# Outline: as §2
# Mu-type opioid receptor = Mu-type opioid receptor (Homo sapiens, UniProt P35372); test: Inhibition of mu-type opioid receptor (unknown origin)
# Outline: as §2
# Homo sapiens [21] = species: Homo sapiens; test: Inhibition of GluN2D receptor L705F mutant (unknown origin)
SMILES,residual activity [1],residual activity [2],residual activity [5],residual activity [7],residual activity [8],residual activity (Oocyte),Ki [9],IC50 [10],Stability (Plasma),residual activity [12],residual activity [14],residual activity [15],further results
O=C(O)CCC(=O)N1N=C(c2c(-c3ccc(Cl)cc3)c3ccccc3[nH]c2=O)CC1c1ccc(Cl)cc1 (racemic),97%,97%,98%,99%,67%,97%,> 10 µM,21 µM,Stable,89%,97%,97%,solubility kinetic [3]: > 80 µM; Papp (MDCK): 0.47 ×10⁻⁶ cm/s; CLint (Liver microsomes [4]): < 20 µL/min/mg; Ki (Histamine H2 receptor): > 10 µM; t1/2 (Liver microsomes [6]): > 1 h; Stability (Liver microsomes [11]): 115%; Stability (Liver microsomes [13]): 100%
O=C(O)/C=C/C(=O)N1N=C(c2c(-c3ccc(Br)cc3)c3ccccc3[nH]c2=O)CC1c1ccc(Cl)cc1 (racemic),97%,100%,96%,97%,72%,95%,> 10 µM,4.3 µM,Stable,89%,99%,95%,inhibition (Homo sapiens [16]): inactive; residual activity [17]: 4.9%; inhibition (Homo sapiens [18]): inactive; residual activity [19]: 4.8%; Ki [20]: > 10 µM; Ki (Mu-type opioid receptor): > 10 µM; inhibition (Homo sapiens [21]): inactive
